The nature of assay [1]: inhibitors of TNFa-induced NFkB p65 translocation, primary screen, imaging, HUVEC, MLSMR starter and 10KST1 sets (AID 438;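 active means inhibition above 20% together with a positive visual image hit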;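 further: compound added about 3h40 before a 20 min TNFalpha stimulation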;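 on inhibition: signal is the nuclear over cytoplasmic p65 intensity ratio per well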). As to conditions: HUVEC TNFa-induced p65 nuclear translocation; cell count: measured here: nuclei count (cytotoxicity indicator), at 2.08 µM; inhibition: at 2 µM, stronger effect = higher value, 0% TNFa-plus-vehicle, 100% no-TNFa wells.
Assay [2] in a line: inhibitors of mutant huntingtin aggregation, primary screen, imaging, exon1htt(103Q)mCFP cells, high-content imaging (AID 483).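 Further: compound exposure lasted 3 days before fixation.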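 On nuclei count: percent of the per-plate median nuclei count of sample wells.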 As to conditions: exon1htt(103Q)mCFP cell line, aggregate imaging, at 2 µM; inhibition of aggregation: stronger effect = higher value; nuclei count: measured here: cell count, toxicity.
Assay [3] in a line: inhibitors of E-selectin induction by TNFa, primary screen, imaging, HUVEC, immunofluorescence, MLSMR starter and 10KST1 sets (AID 487;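 active means visually confirmed hit in the image check and inhibition above 20%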;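 on inhibition: signal is fraction of cell area covered by stained E-selectin grains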;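 on nuclei count: 100% = median nuclei count of all wells on the same plate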). As to conditions: HUVEC TNFalpha-induced E-selectin immunofluorescence imaging, at 2 µM; inhibition: stronger effect = higher value; nuclei count: measured here: cell number, toxicity.
Assay [4] deals with Voltage-gated potassium channel subunit beta-2 (Rattus norvegicus) (UniProt P62483). Briefly: KvBeta enzyme negative modulators, primary screen, biochemical, NADPH fluorescence (AID 622;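 active means fluorescence slope higher than the sample average by over 3 SD, cut at about -0.22 in these data, passing the limit was not always enough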;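 further: slope of raw intensity against log time taken from 70 to 1610 s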). As to conditions: recombinant KvBeta, 4-cyanobenzaldehyde reduction, at 10 µM, stronger effect = higher value.
Sequence of Voltage-gated potassium channel subunit beta-2 (Rattus norvegicus) (P62483 whole entry, looked up): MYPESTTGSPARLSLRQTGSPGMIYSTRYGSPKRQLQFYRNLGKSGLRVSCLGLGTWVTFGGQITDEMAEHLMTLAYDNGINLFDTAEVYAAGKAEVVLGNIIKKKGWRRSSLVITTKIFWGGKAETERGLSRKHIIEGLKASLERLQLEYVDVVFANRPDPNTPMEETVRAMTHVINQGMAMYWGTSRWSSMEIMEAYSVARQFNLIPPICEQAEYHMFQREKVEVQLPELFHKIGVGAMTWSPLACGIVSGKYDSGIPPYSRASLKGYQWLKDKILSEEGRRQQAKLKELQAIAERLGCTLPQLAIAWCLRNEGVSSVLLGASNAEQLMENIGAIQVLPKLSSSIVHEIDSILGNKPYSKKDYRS
Assay [5] has the same target. The experiment in a line: KvBeta positive modulators, primary screen, biochemical, NADPH fluorescence (AID 623;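 active means NADPH fluorescence slope more negative than the mean of all samples by about 3 SD, 99.7% confidence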;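 further: fluorescence intensity change per second fitted from 20 to 320 s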). Conditions: Recombinant KvBeta, NADPH fluorescence decrease slope, 10 min; at 10 µM; stronger effect = lower value.
In assay [6] the target is Muscarinic acetylcholine receptor M4 (Homo sapiens) (UniProt P08173). Briefly: compounds altering M4/GIRK thallium flux, either direction, primary screen, M4 allosteric agonist project, cell-based, HEK293 M4/GIRK, BTC-AM (AID 625;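 active means fluorescence slope after compound addition differing from the mean of all tested samples at 99.7% confidence, mostly higher but some lower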;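 further: thallium influx through GIRK channels coupled to M4 in HEK293 cells with BTC-AM dye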). Conditions: at 10 µM, actives lie on both sides. Put shortly:
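assay system = HEK293 cells with M4 receptor and GIRK channels | medium = pH 7.3 thallium assay buffer | doses = 10 µM final, single point | timing = cells overnight at 37 °C, BTC-AM loading 1 h, reads 2 min total | signal = BTC-AM fluorescence, 1 Hz kinetic reads | read-out = post-addition slope, 15–24 s, of baseline-normalized fluorescence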

A short description of assay [7]: inhibitors of Sendai virus-induced IRF3 signaling, primary screen, TLR/RLR signaling modifier project, cell-based, Sendai virus stimulus, luciferase, 10K MLSCN set (AID 602276;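 active means inhibition at or above 50% at 10 µM; inactive means inhibition below 50%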;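 further: firefly luciferase from ISG56 promoter only with Renilla not read in this screen; 0% = Sendai virus plus DMSO and 100% = medium plus DMSO without virus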). Conditions: HEK293 RL24 IRF3 luciferase reporter, at 10 µM, stronger effect = higher value.
Assay [8] is described as follows: inhibitors of poly I:C-induced TLR3 signaling, primary screen, cell-based, poly I:C stimulus, luciferase, 10K MLSCN set (AID 602277;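 active means inhibition of the reporter signal at or above 50%; inactive means inhibition below 50%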). As to conditions: HEK293-TLR3 RL24 IRF3 luciferase reporter, at 10 µM, stronger effect = higher value. For orientation: A reporter such as luciferase makes a cellular process visible.

Active and inactive are the calls of the source.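 How the source made its calls, unless noted: active means visual image review flags a hit and inhibition of aggregation exceeds 20%; inconclusive means visual hit but inhibition at or below 20%; inactive means no hit on visual image review.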

Sequence of Muscarinic acetylcholine receptor M4 (Homo sapiens) (P08173 whole entry, looked up): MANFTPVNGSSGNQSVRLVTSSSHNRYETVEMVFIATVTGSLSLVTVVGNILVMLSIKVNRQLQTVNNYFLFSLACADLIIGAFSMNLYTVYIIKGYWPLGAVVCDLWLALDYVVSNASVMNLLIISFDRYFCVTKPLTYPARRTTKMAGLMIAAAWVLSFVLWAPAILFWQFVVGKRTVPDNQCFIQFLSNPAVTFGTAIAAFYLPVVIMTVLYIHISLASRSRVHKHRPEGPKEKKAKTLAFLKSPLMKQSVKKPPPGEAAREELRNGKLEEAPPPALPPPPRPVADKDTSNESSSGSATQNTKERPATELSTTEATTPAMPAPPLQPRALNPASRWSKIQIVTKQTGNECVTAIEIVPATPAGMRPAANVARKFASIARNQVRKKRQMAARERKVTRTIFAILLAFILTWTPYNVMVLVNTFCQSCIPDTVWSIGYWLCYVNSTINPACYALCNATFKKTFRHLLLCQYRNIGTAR

Turning to `CS(=O)(=O)N(CC(=O)NCc1ccccn1)c1ccc2c(c1)OCCO2`, the cell count in assay [1] turned out to be 755. In addition, the inhibition in assay [1] is -7.5% (inactive); in assay [3], 26% (inactive); in assay [7], 14.9% (inactive); in assay [8], 15.8% (inactive). For the same compound, the inhibition of aggregation in assay [2] was 13% (inactive). For the same compound, the figures for the nuclei count in assay [2] and in assay [3] were 101% and 78.9%, respectively. Besides, the fluorescence slope was -0.515 (inactive) in assay [4] and 0.00626 (inactive) in assay [6]. Also, the NADPH fluorescence slope in assay [5] was -4.7e-06 (inactive).
Turning to `Cc1cc(NC(=O)Cn2cnc3c2c(=O)n(C)c(=O)n3C)n(-c2ccccc2)n1`, in assay [1], the cell count turned out to be 580. Moreover, the inhibition was -38.9% (inactive) in assay [1], 22.7% (inactive) in assay [3], 13.4% (inactive) in assay [7] and 17% (inactive) in assay [8]. Moreover, the inhibition of aggregation in assay [2] is 1.1% (inactive). Moreover, the nuclei count was determined as 99.2% in assay [2] and 68.4% in assay [3]. Besides, the fluorescence slope was -0.33 (inactive) in assay [4] and 0.00675 (inactive) in assay [6]. The NADPH fluorescence slope in assay [5] is -8.3e-05 (inactive).
Turning to `CCOC(=O)c1c(C)oc2c1c(C=NCc1ccccn1)c(O)c1ccccc12`, the cell count in assay [1] was determined as 738. Moreover, the inhibition is 4.7% (inactive) in assay [1], -112% (inactive) in assay [3], 8.4% (inactive) in assay [7] and 29.2% (inactive) in assay [8]. Besides, the inhibition of aggregation in assay [2] is 7.3% (inactive). Besides, the figures for the nuclei count in assay [2] and in assay [3] were 84.9% and 124%, respectively. Further, the fluorescence slope in assay [4] was -0.322 (inactive); in assay [6] it was 0.00123 (inactive). Besides, in assay [5], the NADPH fluorescence slope is -2.5e-05 (inactive).
Consider `CCOc1cccc(OCCOCCN2CCCC2)c1`, for which, in assay [1], the cell count worked out at 802. For the same compound, the inhibition is 0.5% (inactive) in assay [1], -29.7% (inactive) in assay [3], 14.6% (inactive) in assay [7] and 13.2% (inactive) in assay [8]. Besides, the inhibition of aggregation in assay [2] is 2.1% (inactive). Besides, the nuclei count was found to be 79.5% in assay [2] and 103% in assay [3]. For the same compound, the fluorescence slope was -0.229 (inactive) in assay [4] and 0.00581 (inactive) in assay [6]. The NADPH fluorescence slope in assay [5] is -1.9e-05 (inactive).
On to `Cc1nc2nc(SCC(=O)NCc3ccco3)nn2c(C)c1Cc1ccccc1`, for which the cell count in assay [1] turned out to be 457. Moreover, the inhibition in assay [1] is 1.4% (inactive); in assay [3], -10.5% (inactive); in assay [7] it was -7.73% (inactive); in assay [8], 0.532% (inactive). Besides, the inhibition of aggregation in assay [2] is -6.7% (inactive). Also, the nuclei count in assay [2] worked out at 112%; in assay [3], 126%. Also, the fluorescence slope in assay [4] was -0.353 (inactive); in assay [6], 0.0066 (inactive). The NADPH fluorescence slope in assay [5] is -2.9e-05 (inactive).
As for `O=C1CC(c2ccco2)CC(O)=C1C=NCCN1CCNCC1` (centres undefined), the cell count in assay [1] was found to be 315. For the same compound, the inhibition is -8.1% (inactive) in assay [1], -35% (inactive) in assay [3], 22.6% (inactive) in assay [7] and 31.6% (inactive) in assay [8]. The inhibition of aggregation in assay [2] is -0.5% (inactive). In addition, the values for the nuclei count in assay [2] and in assay [3] were 114% and 122%, respectively. Moreover, the fluorescence slope in assay [4] is -0.595 (inactive); in assay [6], 0.00594 (inactive). Also, the NADPH fluorescence slope in assay [5] is 9e-06 (inactive).
With `Cc1ccc(-n2ncc3c(Nc4c(C)n(C)n(-c5ccccc5)c4=O)ncnc32)c(C)c1`, in assay [1], the cell count was 443. Moreover, the inhibition in assay [1] is 9.3% (inactive); in assay [3] it was -81.8% (inactive); in assay [7], 13.9% (inactive); in assay [8], 12.5% (inactive). In addition, in assay [2], the inhibition of aggregation is 6.8% (inactive). Further, the values for the nuclei count in assay [2] and in assay [3] were 96.6% and 120%, respectively. For the same compound, the fluorescence slope in assay [4] was -0.538 (inactive); in assay [6], 0.0045 (inactive). The NADPH fluorescence slope in assay [5] is -2.2e-05 (inactive).
In the case of `COc1ccc(C2C(C(C)=O)=C(C)N=c3s/c(=C\c4ccc5c(c4)OCO5)c(=O)n32)c(OC)c1` (centres undefined), the cell count in assay [1] turned out to be 340. The inhibition in assay [1] was -19.3% (inactive); in assay [3] it was 3.3% (inactive); in assay [7], -6% (inactive); in assay [8], 20.7% (inactive). Further, the inhibition of aggregation in assay [2] was 12.7% (inactive). The nuclei count in assay [2] stood at 118%; in assay [3], 115%. Also, the fluorescence slope in assay [4] is -0.568 (inactive); in assay [6] it was 0.00431 (inactive). Besides, the NADPH fluorescence slope in assay [5] is -1.5e-05 (inactive).
Consider `COC(=O)CCN1CCC(C(N)=O)CC1`, for which the cell count in assay [1] amounted to 336. For the same compound, the inhibition in assay [1] is -6.3% (inactive); in assay [3], -132% (inactive); in assay [7] it was 1.78% (inactive); in assay [8], 6.83% (inactive). For the same compound, the inhibition of aggregation in assay [2] is -4.2% (inactive). Further, the nuclei count in assay [2] amounted to 107%; in assay [3], 129%. For the same compound, the fluorescence slope in assay [4] is -0.437 (inactive); in assay [6], 0.00663 (inactive). Also, the NADPH fluorescence slope in assay [5] is 6.8e-05 (inactive).
On to `Cc1c(C(=O)O)oc2ccc(S(=O)(=O)NCc3ccccc3)cc12`, for which the cell count in assay [1] worked out at 675. Moreover, the inhibition in assay [1] was -4.8% (inactive); in assay [3], -38.4% (inactive); in assay [7], -0.0664% (inactive); in assay [8], 11.8% (inactive). Also, the inhibition of aggregation in assay [2] was 21.7% (inactive). The results for the nuclei count in assay [2] and in assay [3] were 108% and 110%, respectively. For the same compound, the values for the fluorescence slope in assay [4] and in assay [6] were -0.432 (inactive) and 0.00586 (inactive), respectively. Besides, in assay [5], the NADPH fluorescence slope was 4.7e-05 (inactive).
In the case of `COc1ccc(C(C)(C)C)cc1NC(=O)Nc1ccc2c(c1)OCO2`, in assay [1], the cell count worked out at 433. Besides, the inhibition was 2.7% (inactive) in assay [1], -13.1% (inactive) in assay [3], -6.55% (inactive) in assay [7] and -2.75% (inactive) in assay [8]. Moreover, the inhibition of aggregation in assay [2] is 7.4% (inactive). Besides, the nuclei count in assay [2] was determined as 102%; in assay [3], 96.8%. Besides, the fluorescence slope in assay [4] is -0.577 (inactive); in assay [6] it was 0.0063 (inactive). Further, the NADPH fluorescence slope in assay [5] is -8.3e-06 (inactive).
On to `CN1CCCc2cc(C#N)c(=O)[nH]c21`, for which the cell count in assay [1] stood at 492. The inhibition is -9.7% (inactive) in assay [1], 3.9% (inactive) in assay [3], 11.5% (inactive) in assay [7] and 14% (inactive) in assay [8]. Besides, the inhibition of aggregation in assay [2] is -0.4% (inactive). In addition, the nuclei count is 108% in assay [2] and 85% in assay [3]. For the same compound, the fluorescence slope in assay [4] was -0.117 (active); in assay [6], 0.00776 (inactive). Also, the NADPH fluorescence slope in assay [5] was 1e-05 (inactive).
With `Cc1ccc2c(c1C)NC(C)CC2C` (centres undefined), the cell count in assay [1] was 553. Also, the inhibition was 9.8% (inactive) in assay [1], 35.5% (inactive) in assay [3], 11.1% (inactive) in assay [7] and 13.6% (inactive) in assay [8]. Further, the inhibition of aggregation in assay [2] was 5.9% (inactive). Moreover, the nuclei count stood at 101% in assay [2] and 100% in assay [3]. Moreover, the values for the fluorescence slope in assay [4] and in assay [6] were -0.604 (inactive) and 0.0052 (inactive), respectively. In addition, in assay [5], the NADPH fluorescence slope is -2.8e-05 (inactive).
As for `CN(C)C(=O)CN(c1ccc(F)c(Cl)c1)S(C)(=O)=O`, in assay [1], the cell count came to 352. The inhibition is -2.1% (inactive) in assay [1], 5.1% (inactive) in assay [3], 1.05% (inactive) in assay [7] and 9.43% (inactive) in assay [8]. Moreover, the inhibition of aggregation in assay [2] was -0.4% (inactive). Moreover, the nuclei count was 104% in assay [2] and 109% in assay [3]. Also, the fluorescence slope in assay [4] is -0.56 (inactive); in assay [6], 0.00357 (inactive). For the same compound, in assay [5], the NADPH fluorescence slope is -8.3e-05 (inactive).

In general, inhibition refers to the drop in the measured response relative to a control, in per cent.

The values are drawn from PubChem BioAssay.
